Results taken from ChEMBL document CHEMBL1124192, “Cyclopentenylcytosine. A carbocyclic nucleoside with antitumor and antiviral properties” (J Med Chem, 1988).
Values after ≈ are worked out from the molar mass of the structure shown. Values joined by “and” are separate entries in the source; they are usually repeats but may differ in a detail not shown here. Equal values may be shown once.

Legend:
Cytomegalovirus [1] = test: Log value for antiviral activity against Cytomegalovirus (AD169) from MRC5 diploid human embryonic lung cells at 10 ug/mL; assay type: functional
Outline: (§1)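 CMV AD169 yield reduction in MRC5 cells. Subconfluent monolayers infected at MOI 0.2 PFU/cell for 1.5 h at 37 °C, rinsed, then fed drug in MEM + 2% FBS, in duplicate. Drug refed on day 3, cultures harvested on day 6 by freeze-thaw and pooled. Yield titrated by plaque assay under 0.25% agarose overlay for 5–6 days, then formalin-fixed and methylene blue-stained for plaque counts.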

Cytomegalovirus [2] = test: Log value for antiviral activity against Cytomegalovirus (AD169) from MRC5 diploid human embryonic lung cells at 3.2 ug/mL; assay type: functional; outline: as §1
Cytomegalovirus [3] = test: Log value for antiviral activity against Cytomegalovirus (AD169) from MRC5 diploid human embryonic lung cells at 320 ug/mL; assay type: functional; outline: as §1
Cytomegalovirus [4] = test: Log value for antiviral activity against Cytomegalovirus (AD169) from MRC5 diploid human embryonic lung cells at 32 ug/mL; assay type: functional; outline: as §1
[5] = system: unidentified influenza virus; test: Inhibitory dose of compound required to inhibit cytopathogenic effects of influenza virus with A2/Aichi/2/68 strain in MDCK cells; assay type: functional; conditions: read-out: ID50 (the source's name)
[6] = system: unidentified influenza virus; test: Tested for inhibition of virus-induced cytopathogenic effect and cytotoxicity of compound against influenza virus with A2/Aichi/2/68 strain in MDCK cell; assay type: functional
[7] = system: Japanese encephalitis virus; test: Tested for inhibition of virus-induced cytopathogenic effect and cytotoxicity of compound against Japanese encephalitis virus with […] strain in vero cell; assay type: functional
L1210 [8] = test: Compound was tested for antitumor activity against L1210 leukemia in mouse at dose 1 mg/kg administered subcutaneously in experiment 2; assay type: functional; conditions: L1210, sc, route subcutaneous
Outline: (§2)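 Mice bearing L1210, L1210/ara-C, P388 or P388/ara-C leukaemia. Tumour implanted at the site each line names: ip, sc or ic. Drug given ip in physiologic saline on a QD1-9 schedule, at several dose levels per experiment. Life-span runs ended on day 30. Read-out is median % increase in life span versus tumoured untreated controls, with long-term survivors included.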

L1210 [9] = test: Compound was tested for antitumor activity against L1210/ara-C leukemia in mouse at dose 1 mg/kg administered intraperitoneally; assay type: functional; conditions: L1210, ip, route intraperitoneal; outline: as §2
L1210 [10] = test: Median percent increase in life span of tumored, treated mice relative to tumored, untreated controls after intraperitoneal dose 1 mg/kg daily (1-9 days); assay type: functional; conditions: Mus musculus, L1210, ip
L1210 [11] = test: Number of 60-day survivors out of 10 tested at dose 1 mg/kg administered intraperitoneally; assay type: functional, Mus musculus; conditions: route intraperitoneal
M5076 [12] = test: Compound was tested for antitumor activity against M5076 leukemia in mouse at dose 0.5 mg/kg administered intraperitoneally in experiment 1; assay type: functional; conditions: M5076, ip, route intraperitoneal
Outline: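 Mice bearing M5076 tumour. Drug given ip in physiologic saline, daily on days 1-13, at several dose levels. Experiment ended on day 30. Read-out is median % increase in life span versus untreated tumoured controls, with long-term survivors included.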

M5076 [13] = test: Log cell kill at the end of treatment at dose 0.5 mg/kg administered intraperitoneally; assay type: functional, Mus musculus; conditions: route intraperitoneal
L1210 [14] = test: Compound was tested for antitumor activity against L1210 leukemia in mouse at dose 1.5 mg/kg administered intracerebrally in experiment 1; assay type: functional; conditions: L1210, central; outline: as §2
Mus musculus [15] = test: Compound was tested for antitumor activity against human MX-1 mammary tumor xenografts in athymic mice at dose 1.5 mg/kg administered subrenal capsule in experiment 1; assay type: functional
Mus musculus [16] = test: Compound was tested for antitumor activity against human LOX melanoma tumor xenografts in athymic mice at dose 1 mg/kg administered intraperitoneally in experiment 1; assay type: functional; conditions: ip, route intraperitoneal
Outline: (§3)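 Athymic mice carrying human LOX melanoma. Drug given ip in saline on a QD1-9 schedule, at several dose levels. Life-span experiment ended on day 30. Read-out is % increase in life span versus untreated tumoured controls, with long-term survivors included.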

Mus musculus [17] = test: Compound was tested for antitumor activity against human LOX melanoma tumor xenografts in athymic mice at dose 2.25 mg/kg administered intraperitoneally; assay type: functional; conditions: ip, route intraperitoneal; outline: as §3
P388 [18] = test: Compound was tested for antitumor activity against P388/ara-C leukemia in mouse at dose 1.5 mg/kg administered intraperitoneally in experiment 2; assay type: functional; conditions: P388, ip, route intraperitoneal; outline: as §2
P388 [19] = test: Number of 30-day survivors out of 6 mice at dose 1.5 mg/kg administered intraperitoneally; assay type: functional, Mus musculus; conditions: route intraperitoneal
P388 [20] = test: Compound was tested for antitumor activity against P388/ara-C leukemia in mouse at dose 1.5 mg/kg administered intraperitoneally in experiment 1; assay type: functional; conditions: P388, ip, route intraperitoneal; outline: as §2
Punta Toro virus = test: Tested for inhibition of virus-induced cytopathogenic effect and cytotoxicity of compound against Punta toro virus with adames strain in vero cell; assay type: functional
[21] = system: Vesicular stomatitis virus; test: Inhibitory dose of compound required to inhibit cytopathogenic effects of vesicular stomatitis RNA virus with indiana strain in L929 cells; assay type: functional
[22] = system: Vesicular stomatitis virus; test: Tested for inhibition of virus-induced cytopathogenic effect and cytotoxicity of compound against vesicular stomatitis RNA virus with indiana strain in L929 cell; assay type: functional
Human alphaherpesvirus 3 [23] = test: Compound was tested for antiviral activity against Varicella-Zoster from human diploid foreskin cells in mono layer culture at 3.2 ug/ml; assay type: functional
Outline: (§4)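 VZV isolate DM625 on Huf cells (human diploid foreskin monolayers). Inoculum was left on after 1 h adsorption at 37 °C. Drug overlay in MEM + 2% FBS without agarose, refed with fresh drug at 72 h, in 2% CO2. Cells fixed in 10% formalin and stained with methylene blue; plaques counted day 6. % plaque reduction versus untreated virus controls, triplicates.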

Human alphaherpesvirus 3 [24] = test: Compound was tested for antiviral activity against Varicella-Zoster from human diploid foreskin cells in mono layer culture at 32 ug/ml; assay type: functional; outline: as §4
Vero [25] = test: Cytotoxicity of compound was determined by reduction in number of viable vero monolayer cells after treatment with 0.01 ug/mL for 4 days; assay type: functional, Chlorocebus sabaeus
Outline: (§5)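 Vero monolayers in duplicate cultures, exposed to each drug concentration in medium at 37 °C in a CO2 incubator for 4 days. Viable cells counted by trypan blue exclusion, and % reduction calculated against untreated control cultures.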

Vero [26] = test: Cytotoxicity of compound was determined by reduction in number of viable vero monolayer cells after treatment with 0.032 ug/mL for 4 days; assay type: functional, Chlorocebus sabaeus; outline: as §5
Vero [27] = test: Cytotoxicity of compound was determined by reduction in number of viable vero monolayer cells after treatment with 100 ug/mL for 4 days; assay type: functional, Chlorocebus sabaeus; outline: as §5
Human alphaherpesvirus 3 [28] = test: Compound was tested for antiviral activity against Varicella-Zoster from human diploid foreskin cells in mono layer culture at 0.1 ug/ml; assay type: functional; outline: as §4
Human alphaherpesvirus 3 [29] = test: Compound was tested for antiviral activity against Varicella-Zoster from human diploid foreskin cells in mono layer culture at 1 ug/ml; assay type: functional; outline: as §4
Human alphaherpesvirus 3 [30] = test: Compound was tested for antiviral activity against Varicella-Zoster from human diploid foreskin cells in mono layer culture at 10 ug/ml; assay type: functional; outline: as §4
[31] = Ratio of minimum drug concentration to ID50 of the compound (Adames strain); assay type: ADME; conditions: read-out: Therapeutic index
[32] = Ratio of minimum drug concentration to ID50 of the compound(Asibi strain); assay type: ADME; conditions: read-out: Therapeutic index
[33] = Ratio of minimum drug concentration to ID50 of the compound ([…] strain); assay type: ADME; conditions: read-out: Therapeutic index
L1210 [34] = test: Compound was tested for antitumor activity against L1210 leukemia in mouse at dose 1 mg/kg administered intracerebrally in experiment 2; assay type: functional; conditions: L1210, central; outline: as §2
Human alphaherpesvirus 3 [35] = test: Compound was tested for antiviral activity against Varicella-Zoster from human diploid foreskin cells in mono layer culture at 0.32 ug/ml; assay type: functional; outline: as §4

In the case of `Nc1ccn([C@@H]2C=C(CO)[C@@H](O)[C@H]2O)c(=O)n1`, the “Reduction in virus yield” value (Cytomegalovirus [1]) was 1.9 pfu/ml, the “Reduction in virus yield” value (Cytomegalovirus [2]) was 1.5 pfu/ml and the “Reduction in virus yield” value (Cytomegalovirus [3]) was 5.3 pfu/ml. The “Reduction in virus yield” value (Cytomegalovirus [4]) was 2 pfu/ml, the IC50 [5] was 18.2 µg/mL (≈ 76.1 µM) and the Virus rating [6] was 2.4. The Virus rating [7] was 2.4, the ILS at 1 mg/kg (L1210 [8]) was 83% and the ILS at 1 mg/kg (L1210 [9]) was greater than 650%. For the same compound, the ILS at 1 mg/kg (L1210 [10]) was 124%, the No. of survivors (L1210 [11]) was 6 and the ILS at 0.5 mg/kg (M5076 [12]) was 5%. The LCK (M5076 [13]) was -2, the ILS at 1.5 mg/kg (L1210 [14]) was 45% and the ILS at 1.5 mg/kg (Mus musculus [15]) was 100%. For the same compound, the ILS at 1 mg/kg (Mus musculus [16]) was 119%, the ILS at 2.25 mg/kg (Mus musculus [17]) was 58% and the ILS at 1.5 mg/kg (P388 [18]) was 133%. The No. of survivors (P388 [19]) was 3, the ILS at 1.5 mg/kg (P388 [20]) was 165% and the Virus rating (Punta Toro virus) was 1.5. For the same compound, the ID50 [21] was 0.57 µg/mL and 0.25 µg/mL, the Virus rating [22] was 2.4 and 3 and the Plaque reduction (Human alphaherpesvirus 3 [23]) was 33%. The Plaque reduction (Human alphaherpesvirus 3 [24]) was 36%, the Reduction (Vero [25]) was 0% and the Reduction (Vero [26]) was 3%. The Reduction (Vero [27]) was 66%, the Plaque reduction (Human alphaherpesvirus 3 [28]) was 21% and the Plaque reduction (Human alphaherpesvirus 3 [29]) was 36%. The Plaque reduction (Human alphaherpesvirus 3 [30]) was 33%, the selectivity ratio [31] was 0.3 and the selectivity ratio [32] was 0.1. The selectivity ratio [33] was 3.1, the ILS at 1 mg/kg (L1210 [34]) was 42% and the Plaque reduction (Human alphaherpesvirus 3 [35]) was 33%.
